Reference: ChEMBL document CHEMBL4689842, “EUbOPEN Chemogenomics Library wave 1” (2021)

Tested on: U2OS
Assay: Multiplex assay against U2OS
Type: toxicity, cell-based
Settings: human
How it was run: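 Per cents of healthy-nucleus cells form the tubulin, mitochondrial-mass and membrane-permeability phenotype values. Live cells were stained at seeding with Hoechst33342, BioTracker Green Microtubule Cytoskeleton Dye, MitoTracker Red and Annexin V Alexa Fluor 680. After compound addition they were imaged on a CQ1 microscope at 37°C and 5% CO2, and CellPathfinder machine-learning gating split them into Hoechst high-intensity objects or normal cells, normal cells into healthy, pyknosed or fragmented nuclei, and pyknosed cells into mitotic or apoptotic.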

[1] = 12 h, 1 µM, compound concentration 1 uM, replicate 1
[2] = 12 h, 1 µM, compound concentration 1 uM, replicate 2
[3] = 12 h, 10 µM, compound concentration 10 uM, replicate 1
[4] = 12 h, 10 µM, compound concentration 10 uM, replicate 2
[5] = 24 h, 1 µM, compound concentration 1 uM, replicate 1
[6] = 24 h, 1 µM, compound concentration 1 uM, replicate 2
[7] = 24 h, 10 µM, compound concentration 10 uM, replicate 1
[8] = 24 h, 10 µM, compound concentration 10 uM, replicate 2
[9] = 48 h, 1 µM, compound concentration 1 uM, replicate 1
[10] = 48 h, 1 µM, compound concentration 1 uM, replicate 2
[11] = 48 h, 10 µM, compound concentration 10 uM, replicate 1
[12] = 48 h, 10 µM, compound concentration 10 uM, replicate 2

SMILES: C[C@]12CC[C@@H]3c4ccc(O)cc4CC[C@H]3[C@@H]1CC[C@@H]2O [ESTRADIOL]
- Population Apoptotic (%) [1]: 11%
- Population Fragmented Nuclei (%) [1]: 8%
- Population Healthy Nuclei (%) [1]: 82%
- Population Hoechst High Intensity Objects (%) [1]: 7%
- Population Membrane Permeable-Phenotype (%) [1]: 10%
- Population Mitochondria Different-Phenotype (%) [1]: 9%
- Population Mitotic Cells (%) [1]: 88%
- Population Normal (%) [1]: 92%
- Population Pyknosed Nuclei (%) [1]: 8%
- Population Tubulin-Different-Phenotype (%) [1]: 12%
- Total Cell Count [1]: 138
- Population Apoptotic (%) [2]: 50%
- Population Healthy Nuclei (%) [2]: 86%
- Population Hoechst High Intensity Objects (%) [2]: 5%
- Population Membrane Permeable-Phenotype (%) [2]: 4%
- Population Mitochondria Different-Phenotype (%) [2]: 8%
- Population Mitotic Cells (%) [2]: 50%
- Population Normal (%) [2]: 94%
- Population Pyknosed Nuclei (%) [2]: 5%
- Population Tubulin-Different-Phenotype (%) [2]: 14%
- Total Cell Count [2]: 80
- Population Apoptotic (%) [3]: 30%
- Population Fragmented Nuclei (%) [3]: 5%
- Population Healthy Nuclei (%) [3]: 82%
- Population Hoechst High Intensity Objects (%) [3]: 4%
- Population Membrane Permeable-Phenotype (%) [3]: 6%
- Population Mitochondria Different-Phenotype (%) [3]: 7%
- Population Mitotic Cells (%) [3]: 70%
- Population Normal (%) [3]: 95%
- Population Pyknosed Nuclei (%) [3]: 11%
- Population Tubulin-Different-Phenotype (%) [3]: 14%
- Total Cell Count [3]: 113
- Population Apoptotic (%) [4]: 25%
- Population Fragmented Nuclei (%) [4]: 9%
- Population Healthy Nuclei (%) [4]: 77%
- Population Hoechst High Intensity Objects (%) [4]: 8%
- Population Membrane Permeable-Phenotype (%) [4]: 4%
- Population Mitochondria Different-Phenotype (%) [4]: 12%
- Population Mitotic Cells (%) [4]: 75%
- Population Normal (%) [4]: 91%
- Population Pyknosed Nuclei (%) [4]: 12%
- Population Tubulin-Different-Phenotype (%) [4]: 25%
- Total Cell Count [4]: 76
- Population Apoptotic (%) [5]: 0%
- Population Fragmented Nuclei (%) [5]: 7%
- Population Healthy Nuclei (%) [5]: 87%
- Population Hoechst High Intensity Objects (%) [5]: 5%
- Population Membrane Permeable-Phenotype (%) [5]: 6%
- Population Mitochondria Different-Phenotype (%) [5]: 6%
- Population Mitotic Cells (%) [5]: 100%
- Population Normal (%) [5]: 94%
- Population Pyknosed Nuclei (%) [5]: 5%
- Population Tubulin-Different-Phenotype (%) [5]: 15%
- Total Cell Count [5]: 140
- Population Apoptotic (%) [6]: 50%
- Population Fragmented Nuclei (%) [6]: 4%
- Population Healthy Nuclei (%) [6]: 89%
- Population Hoechst High Intensity Objects (%) [6]: 3%
- Population Membrane Permeable-Phenotype (%) [6]: 4%
- Population Mitochondria Different-Phenotype (%) [6]: 9%
- Population Mitotic Cells (%) [6]: 50%
- Population Normal (%) [6]: 96%
- Population Pyknosed Nuclei (%) [6]: 6%
- Population Tubulin-Different-Phenotype (%) [6]: 14%
- Total Cell Count [6]: 82
- Population Apoptotic (%) [7]: 21%
- Population Fragmented Nuclei (%) [7]: 7%
- Population Healthy Nuclei (%) [7]: 79%
- Population Membrane Permeable-Phenotype (%) [7]: 2%
- Population Mitotic Cells (%) [7]: 78%
- Population Pyknosed Nuclei (%) [7]: 12%
- Population Tubulin-Different-Phenotype (%) [7]: 12%
- Total Cell Count [7]: 140
- Population Apoptotic (%) [8]: 30%
- Population Fragmented Nuclei (%) [8]: 18%
- Population Healthy Nuclei (%) [8]: 68%
- Population Hoechst High Intensity Objects (%) [8]: 3%
- Population Membrane Permeable-Phenotype (%) [8]: 5%
- Population Mitochondria Different-Phenotype (%) [8]: 11%
- Population Mitotic Cells (%) [8]: 70%
- Population Normal (%) [8]: 96%
- Population Pyknosed Nuclei (%) [8]: 13%
- Population Tubulin-Different-Phenotype (%) [8]: 43%
- Population Apoptotic (%) [9]: 31%
- Population Hoechst High Intensity Objects (%) [9]: 1%
- Population Membrane Permeable-Phenotype (%) [9]: 2%
- Population Mitotic Cells (%) [9]: 68%
- Population Normal (%) [9]: 98%
- Population Tubulin-Different-Phenotype (%) [9]: 15%
- Total Cell Count [9]: 138
- Population Apoptotic (%) [10]: 18%
- Population Fragmented Nuclei (%) [10]: 5%
- Population Healthy Nuclei (%) [10]: 86%
- Population Hoechst High Intensity Objects (%) [10]: 2%
- Population Membrane Permeable-Phenotype (%) [10]: 12%
- Population Mitochondria Different-Phenotype (%) [10]: 14%
- Population Mitotic Cells (%) [10]: 81%
- Population Normal (%) [10]: 97%
- Population Pyknosed Nuclei (%) [10]: 7%
- Population Tubulin-Different-Phenotype (%) [10]: 17%
- Total Cell Count [10]: 90
- Population Apoptotic (%) [11]: 34%
- Population Fragmented Nuclei (%) [11]: 8%
- Population Healthy Nuclei (%) [11]: 81%
- Population Membrane Permeable-Phenotype (%) [11]: 2%
- Population Mitochondria Different-Phenotype (%) [11]: 19%
- Population Mitotic Cells (%) [11]: 65%
- Population Tubulin-Different-Phenotype (%) [11]: 12%
- Population Apoptotic (%) [12]: 72%
- Population Fragmented Nuclei (%) [12]: 13%
- Population Healthy Nuclei (%) [12]: 76%
- Population Hoechst High Intensity Objects (%) [12]: 2%
- Population Membrane Permeable-Phenotype (%) [12]: 17%
- Population Mitochondria Different-Phenotype (%) [12]: 13%
- Population Mitotic Cells (%) [12]: 27%
- Population Normal (%) [12]: 97%
- Population Pyknosed Nuclei (%) [12]: 10%
- Population Tubulin-Different-Phenotype (%) [12]: 57%
- Total Cell Count [12]: 157

SMILES: CNC(=O)Nc1ccc2c(c1)[C@@]1(CC2)OC(=O)N(CC(=O)N(Cc2ccc(F)cc2)[C@@H](C)C(F)(F)F)C1=O [A-486]
- Population Apoptotic (%) [1]: 47%
- Population Fragmented Nuclei (%) [1]: 4%
- Population Healthy Nuclei (%) [1]: 81%
- Population Hoechst High Intensity Objects (%) [1]: 4%
- Population Membrane Permeable-Phenotype (%) [1]: 63%
- Population Mitochondria Different-Phenotype (%) [1]: 11%
- Population Mitotic Cells (%) [1]: 52%
- Population Normal (%) [1]: 95%
- Population Pyknosed Nuclei (%) [1]: 14%
- Population Tubulin-Different-Phenotype (%) [1]: 57%
- Total Cell Count [1]: 248
- Population Apoptotic (%) [2]: 75%
- Population Fragmented Nuclei (%) [2]: 7%
- Population Healthy Nuclei (%) [2]: 88%
- Population Hoechst High Intensity Objects (%) [2]: 11%
- Population Membrane Permeable-Phenotype (%) [2]: 59%
- Population Mitochondria Different-Phenotype (%) [2]: 19%
- Population Mitotic Cells (%) [2]: 25%
- Population Normal (%) [2]: 88%
- Population Pyknosed Nuclei (%) [2]: 4%
- Population Tubulin-Different-Phenotype (%) [2]: 60%
- Total Cell Count [2]: 105
- Population Apoptotic (%) [3]: 27%
- Population Fragmented Nuclei (%) [3]: 3%
- Population Healthy Nuclei (%) [3]: 85%
- Population Hoechst High Intensity Objects (%) [3]: 1%
- Population Membrane Permeable-Phenotype (%) [3]: 9%
- Population Mitochondria Different-Phenotype (%) [3]: 19%
- Population Mitotic Cells (%) [3]: 72%
- Population Normal (%) [3]: 99%
- Population Pyknosed Nuclei (%) [3]: 11%
- Population Tubulin-Different-Phenotype (%) [3]: 12%
- Total Cell Count [3]: 201
- Population Apoptotic (%) [4]: 33%
- Population Fragmented Nuclei (%) [4]: 6%
- Population Healthy Nuclei (%) [4]: 83%
- Population Hoechst High Intensity Objects (%) [4]: 11%
- Population Membrane Permeable-Phenotype (%) [4]: 21%
- Population Mitochondria Different-Phenotype (%) [4]: 26%
- Population Mitotic Cells (%) [4]: 66%
- Population Normal (%) [4]: 88%
- Population Pyknosed Nuclei (%) [4]: 10%
- Population Tubulin-Different-Phenotype (%) [4]: 28%
- Total Cell Count [4]: 102
- Population Apoptotic (%) [5]: 33%
- Population Fragmented Nuclei (%) [5]: 3%
- Population Healthy Nuclei (%) [5]: 89%
- Population Hoechst High Intensity Objects (%) [5]: 4%
- Population Membrane Permeable-Phenotype (%) [5]: 45%
- Population Mitochondria Different-Phenotype (%) [5]: 14%
- Population Mitotic Cells (%) [5]: 66%
- Population Normal (%) [5]: 95%
- Population Pyknosed Nuclei (%) [5]: 6%
- Population Tubulin-Different-Phenotype (%) [5]: 30%
- Total Cell Count [5]: 329
- Population Apoptotic (%) [6]: 75%
- Population Fragmented Nuclei (%) [6]: 7%
- Population Healthy Nuclei (%) [6]: 88%
- Population Hoechst High Intensity Objects (%) [6]: 7%
- Population Membrane Permeable-Phenotype (%) [6]: 44%
- Population Mitochondria Different-Phenotype (%) [6]: 18%
- Population Mitotic Cells (%) [6]: 25%
- Population Normal (%) [6]: 92%
- Population Pyknosed Nuclei (%) [6]: 3%
- Population Tubulin-Different-Phenotype (%) [6]: 27%
- Total Cell Count [6]: 115
- Population Apoptotic (%) [7]: 46%
- Population Fragmented Nuclei (%) [7]: 2%
- Population Healthy Nuclei (%) [7]: 92%
- Population Hoechst High Intensity Objects (%) [7]: 0%
- Population Membrane Permeable-Phenotype (%) [7]: 5%
- Population Mitochondria Different-Phenotype (%) [7]: 14%
- Population Mitotic Cells (%) [7]: 53%
- Population Normal (%) [7]: 99%
- Population Pyknosed Nuclei (%) [7]: 5%
- Population Tubulin-Different-Phenotype (%) [7]: 17%
- Total Cell Count [7]: 277
- Population Apoptotic (%) [8]: 40%
- Population Fragmented Nuclei (%) [8]: 5%
- Population Healthy Nuclei (%) [8]: 90%
- Population Hoechst High Intensity Objects (%) [8]: 9%
- Population Membrane Permeable-Phenotype (%) [8]: 14%
- Population Mitochondria Different-Phenotype (%) [8]: 33%
- Population Mitotic Cells (%) [8]: 60%
- Population Normal (%) [8]: 90%
- Population Pyknosed Nuclei (%) [8]: 4%
- Population Tubulin-Different-Phenotype (%) [8]: 37%
- Total Cell Count [8]: 126
